ChEMBL document CHEMBL3400019, “Pheophorbide-a conjugates with cancer-targeting moieties for targeted photodynamic cancer therapy” (Bioorg Med Chem, 2015)
Each block holds one compound with its values, some of them ahead of it. Activity calls are given as the source filed them. The calls are words filed in the database; no cut-off is given here. Residues, ends and D or L forms follow the SMILES beside them.

Assays:
[1] = system: MCF7; assay: Phototoxicity against human MCF7 cells overexpressing LHRH receptor at 0.1 to 2 uM incubated for 2 hrs followed by 1.25 J/cm'2 light irradiation from red light emitting diode for 24 hrs by MTT assay; format: functional, cell-based
Summary of the method: (§1)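 Cells seeded at 1 × 10^5 cells/mL overnight, PBS-washed, incubated 2 h in serum-free medium with photosensitizer (from 1 mM DMSO stock); medium removed, irradiated 1.25 J/cm2 red LED (613–645 nm). After 24 h, MTT (5 mg/mL stock) 3 h at 37 °C, formazan dissolved in 0.04 M HCl/isopropanol, OD 570 nm; background-subtracted, % of control; mean ± SD, three experiments.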

[2] = system: SK-OV-3; assay: Phototoxicity against LHRH receptor-negative human SKOV3 cells at 0.1 to 2 uM incubated for 2 hrs followed by 1.25 J/cm'2 light irradiation from red light emitting diode for 24 hrs by MTT assay; format: functional, cell-based; summary of the method: as §1
[3] = system: MCF7; assay: Cellular uptake in human MCF7 cells overexpressing LHRH receptor at 2 uM after 1.5 hrs by confocal microscopy; format: ADME, cell-based; details: mcf7, 1.5 h
Summary of the method: (§2)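 Cells plated on slide dishes overnight (A549 in DMEM, others in RPMI 1640, 10% FBS, 37 °C, 5% CO2); conjugate added to medium at 2 µM, incubated (time per line), washed three times with PBS, imaged by confocal microscopy; excitation 440 nm, emission 655–755 nm.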

[4] = Cellular uptake in LHRH receptor-negative human SKOV3 cells at 2 uM after 1.5 hr by confocal microscopy; details: sk-ov-3, 1.5 h
[5] = system: A549; assay: Cellular uptake in alphaVbeta3-negative human A549 cells at 2 uM after 1 hr by confocal microscopy; format: ADME, cell-based; details: a549, 1 h; summary of the method: as §2
[6] = system: U-87MG ATCC; assay: Phototoxicity against human U87MG cells overexpressing alphaVbeta3 at 0.1 to 2 uM incubated for 2 hrs followed by 1.25 J/cm'2 light irradiation from red light emitting diode for 24 hrs by MTT assay; format: functional, cell-based; summary of the method: as §1
[7] = system: A549; assay: Phototoxicity against alphaVbeta3-negative human A549 cells at 0.1 to 2 uM incubated for 2 hrs followed by 1.25 J/cm'2 light irradiation from red light emitting diode for 24 hrs by MTT assay; format: functional, cell-based; summary of the method: as §1
[8] = Cellular uptake in human U87MG cells overexpressing alphaVbeta3 at 2 uM after 1 hr by confocal microscopy; format: ADME, cell-based; details: u-87mg atcc; summary of the method: as §2
[9] = system: A549; assay: Phototoxicity against alphaVbeta6-negative human A549 cells at 0.1 to 2 uM incubated for 2 hrs followed by 1.25 J/cm'2 light irradiation from red light emitting diode for 24 hrs by MTT assay; format: functional, cell-based; summary of the method: as §1
[10] = system: FaDu; assay: Induction of apoptosis in human FADU cells overexpressing alphaVbeta6 assessed as increase in Bax expression at 0.1 to 1 uM incubated for 1 hr prior to 1.25 J/cm'2 light irradiation from red light emitting diode measured after 24 hrs by Western blotting analysis relative to control; format: functional, cell-based
Summary of the method: (§3)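 A549 and FaDu seeded 2 × 10^5 cells/well, given PDT (1 h conjugate, 1.25 J/cm2 red LED, 613–645 nm, 35 mW/cm2 at 635 nm peak), then 24 h incubation; lysed, equal protein by SDS–PAGE, PVDF transfer, antibody immunoblot for PARP cleavage, procaspase-3, Bcl-2, Bax.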

[11] = system: FaDu; assay: Induction of apoptosis in human FADU cells overexpressing alphaVbeta6 assessed as reduction in Bcl-2 expression at 0.1 to 1 uM incubated for 1 hr prior to 1.25 J/cm'2 light irradiation from red light emitting diode measured after 24 hrs by Western blotting analysis relative to control; format: functional, cell-based; summary of the method: as §3
[12] = system: A549; assay: (§4) Induction of apoptosis in alphaVbeta6-negative human A549 cells assessed as cellular shrinkage at 1 uM incubated for 1 hr prior to 1.25 J/cm'2 light irradiation from red light emitting diode measured after 24 hrs by DAPI staining-based conventional fluorescence microscopy relative to control; format: functional, cell-based
[13] = system: A549; assay: Induction of apoptosis in alphaVbeta6-negative human A549 cells assessed as PARP cleavage at 0.1 to 1 uM incubated for 1 hr prior to 1.25 J/cm'2 light irradiation from red light emitting diode measured after 24 hrs by Western blotting analysis relative to control; format: functional, cell-based; summary of the method: as §3
[14] = system: A549; assay: Induction of apoptosis in alphaVbeta6-negative human A549 cells assessed as cell rounding at 1 uM incubated for 1 hr prior to 1.25 J/cm'2 light irradiation from red light emitting diode measured after 24 hrs by DAPI staining-based conventional fluorescence microscopy relative to control; format: functional
[15] = system: FaDu; assay: Phototoxicity against human FADU cells overexpressing alphaVbeta6 at 0.1 to 2 uM incubated for 2 hrs followed by 1.25 J/cm'2 light irradiation from red light emitting diode for 24 hrs by MTT assay; format: functional, cell-based; summary of the method: as §1
[16] = system: FaDu; assay: (§5) Induction of apoptosis in human FADU cells overexpressing alphaVbeta6 assessed as cellular shrinkage at 1 uM incubated for 1 hr prior to 1.25 J/cm'2 light irradiation from red light emitting diode measured after 24 hrs by DAPI staining-based conventional fluorescence microscopy relative to control; format: functional, cell-based
[17] = system: FaDu; assay: Induction of apoptosis in human FADU cells overexpressing alphaVbeta6 assessed as PARP cleavage at 0.1 to 1 uM incubated for 1 hr prior to 1.25 J/cm'2 light irradiation from red light emitting diode measured after 24 hrs by Western blotting analysis relative to control; format: functional, cell-based; summary of the method: as §3
[18] = system: A549; assay: Cellular uptake in alphaVbeta6-negative human A549 cells at 2 uM after 1 hr by confocal microscopy; format: ADME, cell-based; details: a549, 1 h; summary of the method: as §2
[19] = system: FaDu; assay: as §5, with “condensation and the fragmentation of nuclear structure” for “cellular shrinkage”; format: functional, cell-based
Summary of the method: (§6)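 A549 and FaDu seeded 5 × 10^5 cells/well, PDT (1 h conjugate, 1.25 J/cm2 red LED, 613–645 nm), 24 h; fixed in 4% paraformaldehyde, stained with 1 µg/mL DAPI 5 min dark at rt, washed ice-cold PBS, nuclear chromatin changes viewed by fluorescence microscopy (×400).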

[20] = system: A549; assay: (§7) Induction of apoptosis in alphaVbeta6-negative human A549 cells assessed as increase in apoptotic cell death incubated for 1 hr prior to 1.25 J/cm'2 light irradiation from red light emitting diode measured after 24 hrs by Annexin V-FITC/propidium iodide staining-based flow cytometry relative to control; format: functional
Summary of the method: (§8)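 Cells seeded 5 × 10^5 per plate and given photodynamic treatment as in the viability assay: conjugate in serum-free medium, then red LED light (613–645 nm) at 1.25 J/cm2. Harvested 24 h later and washed in cold PBS. Stained 15 min at rt with saturating Annexin V-FITC and PI in HEPES binding buffer (10 mM HEPES, 140 mM NaCl, 2.5 mM CaCl2, pH 7.4). Read by flow cytometry against control.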

[21] = system: FaDu; assay: Induction of apoptosis in human FADU cells overexpressing alphaVbeta6 assessed as decrease in procaspase-3 expression at 0.1 to 1 uM incubated for 1 hr prior to 1.25 J/cm'2 light irradiation from red light emitting diode measured after 24 hrs by Western blotting analysis relative to control
[22] = system: FaDu; assay: (§9) Induction of apoptosis in human FADU cells overexpressing alphaVbeta6 assessed as cell rounding at 1 uM incubated for 1 hr prior to 1.25 J/cm'2 light irradiation from red light emitting diode measured after 24 hrs by DAPI staining-based conventional fluorescence microscopy relative to control; format: functional
[23] = system: FaDu; assay: Cellular uptake in human FADU cells overexpressing alphaVbeta6 at 2 uM after 1 hr by confocal microscopy; format: ADME, cell-based; summary of the method: as §2
[24] = system: A549; assay: as §4, with “condensation and the fragmentation of nuclear structure” for “cellular shrinkage”; format: functional, cell-based; summary of the method: as §6
[25] = system: FaDu; assay: as §9, with “assessed as decrease in cell density” for “assessed as cell rounding”, “in cell density at 1” for “as cell rounding at 1”; format: functional
[26] = system: A549; assay: Induction of apoptosis in alphaVbeta6-negative human A549 cells assessed as decrease in cell density at 1 uM incubated for 1 hr prior to 1.25 J/cm'2 light irradiation from red light emitting diode measured after 24 hrs by DAPI staining-based conventional fluorescence microscopy relative to control; format: functional
[27] = system: FaDu; assay: as §7, with “in” for “in alphaVbeta6-negative”, “FADU” for “A549”, “cells overexpressing alphaVbeta6” for “cells”; format: functional; summary of the method: as §8
[28] = system: A549; assay: Cellular uptake in folate receptor-negative human A549 cells at 2 uM after 1 hr by confocal microscopy; format: ADME, cell-based; details: a549, 0.5 h, in the assay text read “after 0.5 hr” for “after 1 hr”; summary of the method: as §2
[29] = Cellular uptake in human KB cells overexpressing folate receptor at 2 uM after 1 hr by confocal microscopy; format: ADME, cell-based; details: 0.5 h, in the assay text read “after 0.5 hr” for “after 1 hr”; summary of the method: as §2
[30] = system: KB; assay: Phototoxicity against human KB cells overexpressing folate receptor at 0.1 to 2 uM incubated for 2 hrs followed by 1.25 J/cm'2 light irradiation from red light emitting diode for 24 hrs by MTT assay; format: functional, cell-based; summary of the method: as §1
[31] = system: A549; assay: Phototoxicity against folate receptor-negative human A549 cells at 0.1 to 2 uM incubated for 2 hrs followed by 1.25 J/cm'2 light irradiation from red light emitting diode for 24 hrs by MTT assay; format: functional, cell-based; summary of the method: as §1

Structure (SMILES): C=Cc1c(C)c2cc3nc(c4c5[nH]c(cc6nc(cc1[nH]2)C(C)=C6CC)c(C)c5C(=O)[C@@H]4C(=O)OC)[C@@H](CCC(=O)NCCCC(=O)OC[C@H](NC(=O)[C@@H](Cc1c[nH]c2ccccc12)NC(=O)[C@H](Cc1cnc[nH]1)NC(=O)[C@@H]1CCC(=O)N1)C(=O)N[C@@H](Cc1ccc(O)cc1)C(=O)N[C@H](CC(C)C)C(=O)N[C@@H](CC(C)C)C(=O)N[C@@H](CCCNC(=N)N)C(=O)N1CCC[C@H]1C(=O)NCC)[C@@H]3C
Activity [1]: Active
Activity [2]: inactive

Structure (SMILES): C=Cc1c(C)c2cc3nc(c4c5[nH]c(cc6nc(cc1[nH]2)C(C)=C6CC)c(C)c5C(=O)[C@@H]4C(=O)OC)[C@@H](CCC(=O)NCCCC(=O)OC[C@H](NC(=O)[C@H](Cc1c[nH]c2ccccc12)NC(=O)[C@H](Cc1cnc[nH]1)NC(=O)[C@@H]1CCC(=O)N1)C(=O)N[C@@H](Cc1ccc(O)cc1)C(=O)N[C@H](CC(C)C)C(=O)N[C@@H](CC(C)C)C(=O)N[C@@H](CCCNC(=N)N)C(=O)N1CCC[C@H]1C(=O)NCC)[C@@H]3C
Drug uptake [3]: Active
Drug uptake [4]: Not Active

Structure (SMILES): [H][C@]12CSSC[C@]([H])(NC1=O)C(=O)N[C@@H](CCCNC(=N)N)C(=O)NCC(=O)N[C@@H](CC(=O)NCCCNC(=O)CC[C@@H]1c3nc(cc4[nH]c(cc5nc(cc6[nH]c7c(c6C)C(=O)[C@H](C(=O)OC)c37)C(CC)=C5C)c(C=C)c4C)[C@H]1C)C(=O)N[C@@H](CC(C)C)C(=O)N[C@@H](C)C(=O)N[C@@H](CO)C(=O)N[C@@H](CC(C)C)C(=O)N2 (HELM PEPTIDE1{R.G.D.L.A.S.L.C.C}|CHEM1{[C=Cc1c(C)c2cc3nc(c4c5[nH]c(cc6nc(cc1[nH]2)C(C)=C6CC)c(C)c5C(=O)[C@@H]4C(=O)OC)[C@@H](CCC(=O)NCCCN[*:1])[C@@H]3C]}$PEPTIDE1,CHEM1,3:R3-1:R1|PEPTIDE1,PEPTIDE1,8:R3-9:R3|PEPTIDE1,PEPTIDE1,1:R1-9:R2$$$V2.0)
Activity [9]: inactive
Activity [10]: Active
Activity [11]: Active
Activity [12]: inactive
Activity [13]: inactive
Activity [14]: inactive
Activity [15]: Active
Activity [16]: Active
Activity [17]: Active
Drug uptake [18]: Not Active
Activity [19]: Active
Activity [20]: 19.8%
Activity [21]: Active
Activity [22]: Active
Drug uptake [23]: Active
Activity [24]: inactive
Activity [25]: Active
Activity [26]: inactive
Activity [27]: Dose-dependent effect
Activity ([27]; record 2): 31.4%

Second part, led by results:

Drug uptake [5]: Not Active
Drug uptake [8]: Active
Structure (SMILES): C=Cc1c(C)c2cc3nc(c4c5[nH]c(cc6nc(cc1[nH]2)C(C)=C6CC)c(C)c5C(=O)[C@@H]4C(=O)OC)[C@@H](CCC(=O)NCCCC(=O)NCCCC[C@H]1NC(=O)[C@@H](Cc2ccccc2)NC(=O)[C@H](CC(=O)O)NC(=O)CNC(=O)[C@H](CCCNC(=N)N)NC1=O)[C@@H]3C
Activity [6]: Active
Activity [7]: inactive

Drug uptake [28]: Not Active
Drug uptake [29]: Active
Structure (SMILES): C=Cc1c(C)c2cc3nc(c4c5[nH]c(cc6nc(cc1[nH]2)C(C)=C6CC)c(C)c5C(=O)[C@@H]4C(=O)OC)[C@@H](CCC(=O)NCCOCCOCCNC(=O)CCC(NC(=O)c1ccc(NCc2cnc4nc(N)[nH]c(=O)c4n2)cc1)C(=O)O)[C@@H]3C (some centres not stated)
Activity [30]: Active
Activity [31]: inactive
